Measured values collected from several papers.
Lines come from different studies, so protocols differ.
Target: Serine/threonine-protein kinase 38 (STK38, Homo sapiens, UniProt Q15208)

SMILES	effect on	action	method	cells	tested at	endpoint	value
O=C1Nc2ccc(Cl)cc2C1=Cc1cc(Cl)c(O)c(Cl)c1	cell-free assay				0.5 µM	remaining signal	85.4%
Cn1c2c(Cl)c(Cl)ccc2c2cc(N)[nH]c(=O)c21	thermal stability		DSF		10 µM	ΔTm	-0.2 °C
Cc1ccc(C(=O)Nc2ccc(CN3CCN(C)CC3)c(C(F)(F)F)c2)cc1C#Cc1cnc2cccnn12	enzyme activity	inhibitor			23.5 nM	remaining activity	78%
NS(=O)(=O)c1cc(NC(=O)C2(c3ccccc3Cl)CC2)ccc1Oc1cccc(Cl)c1	cell-free assay		competition with immobilised ligand		1 µM	remaining binding	81%
CC(C)(O)[C@H]1CC[C@H](Nc2ccc3ncc(-c4cccc(C(F)(F)F)c4)n3n2)CC1	enzyme activity	inhibitor			1 µM	remaining activity	96.7%
O=C(Nc1cnn(-c2csc(C(=O)NC3COC3)c2)c1)Nc1ccccc1Cl	enzyme activity	inhibitor			5 µM	remaining activity	99.2%
CC/C(=N\NC(=O)NCc1cccc(O)c1)c1ccc(O)c(C)c1O	enzyme activity	inhibitor			0.1 µM	inhibition	18.8%
CCN1CCC2(CC1)NC(=O)c1c(c3ccc(Cl)c(Cl)c3n1C)C2C#N (racemic)	thermal stability		DSF		10 µM	ΔTm	0.1 °C
Cc1nc(Cc2cccc(C(F)(F)F)c2)sc1-c1ccc(C(N)=O)nc1	cell-free assay		competition with immobilised ligand		1 µM	remaining binding	81%
CCN1CCN(Cc2ccc(NC(=O)c3ccc(C)c(Oc4ccnc5[nH]ccc45)c3)cc2C(F)(F)F)CC1	target engagement in cells	inhibitor	chemoproteomics	A-375	5 µM	inhibition	-0.846%
N#CC1c2c([nH]c3c(Cl)c(Cl)ccc23)C(=O)NC12CCCCC2 (racemic)	thermal stability		DSF		10 µM	ΔTm	0.6 °C
CN([C@@H]1CCc2c(CC(=O)O)c3cc(S(C)(=O)=O)ccc3n2C1)S(=O)(=O)c1ccc(F)cc1	cell-free assay		competition with immobilised ligand		1 µM	remaining binding	85%
Cn1c2c(c3ccc(Cl)c(Cl)c31)C(C#N)C(C)(C)NC2=O (stereo not drawn)	thermal stability		DSF		10 µM	ΔTm	0.1 °C
O=S(=O)(NC1CCC(c2cc(F)ccc2F)(S(=O)(=O)c2ccc(Cl)cc2)CC1)C(F)(F)F (stereo not drawn)	cell-free assay		competition with immobilised ligand		1 µM	remaining binding	100%
Cn1c2c(Cl)c(Cl)ccc2c2cn[nH]c(=O)c21	thermal stability		DSF		10 µM	ΔTm	0 °C
O=C1NC(=O)c2cc(Nc3ccc(F)cc3)c(Nc3ccc(F)cc3)cc21	cell-free assay				0.5 µM	remaining signal	85.5%
Cn1c2c(c3ccc(Cl)c(Cl)c31)C(C#N)C1(CCNCC1)NC2=O (racemic)	thermal stability		DSF		10 µM	ΔTm	0.4 °C
O=C(Nc1cnc(Oc2ccc(F)cc2)nc1)N1CCc2ncccc2[C@@H]1c1ccc(F)cc1	cell-free assay		competition with immobilised ligand		1 µM	remaining binding	91%
